Results taken from ChEMBL document CHEMBL4033782, “Structural Modification of Natural Product Tanshinone I Leading to Discovery of Novel Nitrogen-Enriched Derivatives with Enhanced Anticancer Profile and Improved Drug-like Properties” (J Med Chem, 2018).
Values after ≈ are worked out from the molar mass of the structure shown. Active and inactive are the calls of the source. No cut-off for these calls is given here.

How the values were obtained:
[1] = test system: KB; test: Antiproliferative activity against human KB cells after 72 hrs by sulforhodamine B assay; format: functional, cell-based
Summary of the method: (§1)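 Cells grown in ATCC-specified medium with 10% heat-inactivated FBS, penicillin/streptomycin and 10 mM Hepes, at 37 °C under 5% CO2. Seeded, cultured overnight, then exposed to gradient concentrations for 72 h. Growth read by SRB staining; inhibition % = [1−(A450 treated/A450 control)]×100. IC50 obtained by the Logit method from independent experiments.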

[2] = Antiproliferative activity against human KB/VCR cells after 72 hrs by sulforhodamine B assay; format: functional, cell-based; summary of the method: as §1
[3] = Half life in human liver microsomes at 0.1 uM up to 60 mins by LC-MS/MS analysis; format: ADME, microsome
Summary of the method: (§2)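 Compound at 0.1 μM final (0.01% DMSO, 0.005% BSA) incubated at 37 °C with human, rat or mouse liver microsomes (0.33 mg/mL protein) in 0.1 M Tris/HCl pH 7.4, with 5 mM MgCl2 and 1 mM NADPH. Samples taken at 0, 7, 17, 30 and 60 min, quenched by methanol precipitation, centrifuged, and parent measured by LC-MS/MS. T1/2 and Clint derived.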

[4] = Half life in rat liver microsomes at 0.1 uM up to 60 mins by LC-MS/MS analysis; format: ADME, microsome; summary of the method: as §2
[5] = Half life in mouse liver microsomes at 0.1 uM up to 60 mins by LC-MS/MS analysis; format: ADME, microsome; conditions: liver microsomes; summary of the method: as §2
[6] = test system: Liver; test: Intrinsic clearance in human liver microsomes assessed as per mg protein up to 60 mins by LC-MS/MS analysis; format: ADME, microsome; conditions: 1 h; summary of the method: as §2
[7] = test system: Liver; test: Intrinsic clearance in rat liver microsomes assessed per mg protein up to 60 mins by LC-MS/MS analysis; format: ADME, microsome; conditions: 1 h
Summary of the method: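 Liver microsomes (0.33 mg/mL protein) in 0.1 M Tris/HCl pH 7.4 with 5 mM MgCl2, 1 mM NADPH, compound at 0.1 μM final (0.01% DMSO, 0.005% BSA), 37 °C; samples at 0, 7, 17, 30, 60 min quenched in methanol, centrifuged, LC-MS/MS; T1/2 and Clint per g protein derived.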

[8] = test system: Liver; test: Intrinsic clearance in mouse liver microsomes assessed per mg protein up to 60 mins by LC-MS/MS analysis; format: ADME, microsome; conditions: 1 h; summary of the method: as §2
[9] = Aqueous solubility of the compound in pH 7.5 Tris buffer after 24 hrs by HPLC method; format: physicochemical
[10] = test system: HCT-116; test: Induction of apoptosis in human HCT116 cells after 48 hrs by Annexin V-FITC/propidium iodide staining-based FACS analysis; format: functional, cell-based
[11] = test system: HCT-116; test: Induction of apoptosis in human HCT116 cells assessed as cleavage of PARP after 48 hrs by Western blot analysis; format: functional, cell-based
Summary of the method: (§3)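 HCT116 cells, with or without a 1 h pretreatment with 20 μM Z-VAD-FMK, exposed for 48 h. Lysed on ice in Hepes/NaCl/Triton X-100 buffer with protease/phosphatase inhibitors and clarified at 12,000×g. Equal protein run by SDS-PAGE, blotted to nitrocellulose, probed overnight at 4 °C for PARP, caspase 3, caspase 7 and β-actin. HRP secondaries, ECL detection.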

[12] = test system: HCT-116; test: Induction of apoptosis in human HCT116 cells assessed as activation of caspase 3/7 after 48 hrs by Western blot analysis; format: functional, cell-based; summary of the method: as §3
[13] = test system: HCT-116; test: Induction of apoptosis in human HCT116 cells pretreated with Z-VAD-FMK pan-caspase inhibitor for 1 hr assessed as cleavage of PARP at 0.5 to 2 uM after 48 hrs by Western blot analysis; format: functional, cell-based; summary of the method: as §3
[14] = test system: HCT-116; test: Induction of apoptosis in human HCT116 cells pretreated with Z-VAD-FMK pan-caspase inhibitor for 1 hr assessed as activation of caspase 3/7 at 0.5 to 2 uM after 48 hrs by Western blot analysis; format: functional, cell-based; summary of the method: as §3
[15] = test system: HCT-116; test: Antitumor activity against human HCT116 cells xenografted in BALB/C nude mouse assessed as tumor growth inhibition at 10 mg/kg, iv once daily for 14 days starting on day 14 post tumor implantation measured on day 32; format: functional, organism-based
Summary of the method: (§4)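 BALB/c nude male mice (18–20 g) implanted subcutaneously in the right axilla with HCT116 cells. Dosing began once tumors exceeded 100 mm³ (day 14). Test agent given 10 mg/kg i.v. or 30 mg/kg i.p. daily for 14 days; 5-FU 15 mg/kg as reference. Vehicle 1% DMSO in sterile saline; 6 mice per treated group, 10 per control. Relative tumor volume and body weight tracked.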

[16] = test system: HCT-116; test: Antitumor activity against human HCT116 cells xenografted in BALB/C nude mouse assessed as tumor growth inhibition at 30 mg/kg, ip once daily for 14 days starting on day 14 post tumor implantation measured on day 32; format: functional, organism-based; summary of the method: as §4
[17] = test system: HCT-116; test: Induction of apoptosis in human HCT116 cells assessed as activation of caspase 3/7 at 1.0 to 4.0 uM after 24 hrs by Caspase-Glo 3/7 assay
[18] = test system: HCT-116; test: Induction of apoptosis in human HCT116 cells pretreated with Z-VAD-FMK pan-caspase inhibitor for 1 hr assessed as activation of caspase 3/7 at 1.0 to 4.0 uM after 24 hrs by Caspase-Glo 3/7 assay

| Compound | IC50 [1] [µM] | IC50 [2] [µM] | further results |
| --- | --- | --- | --- |
| Cc1cc2c(o1)-c1c(c3ccccc3c(=O)n1CCCN1CCN(C)CC1)C(=O)C2=O | 10.4 | 3.52 |  |
| CON(C)Cc1coc2c1C(=O)C(=O)c1c-2ccc2c(C)cccc12 | 8.12 | 5.71 |  |
| COC1C2=C(OC1(C)C)c1ccc3c(C)cccc3c1C(=O)C2=O (stereo not drawn) | 2.19 | 2.02 |  |
| Cc1cc2c(o1)-c1nc(OCCCCN(C)C)c3ccccc3c1C(=O)C2=O | > 20 | > 20 |  |
| Cc1cccc2c3c(ccc12)-c1occ(CN2CCOCC2)c1C(=O)C3=O | > 20 | > 20 |  |
| Cc1cc2c(o1)-c1nc(OCCOCCN(C)C)c3ccccc3c1C(=O)C2=O | 3.78 | 1.65 |  |
| Cc1cccc2c3c(ccc12)-c1occ(CN2CCC(O)CC2)c1C(=O)C3=O | 1.54 | 1.11 |  |
| Cc1cc2c(o1)-c1nc(OCCCCCN(C)C)c3ccccc3c1C(=O)C2=O | 15.3 | 1.99 |  |
| Cc1cccc2c3c(ccc12)-c1occ(CN(C)C)c1C(=O)C3=O | 1.11 | 0.51 | half-life at 0.1 µM [3]: 501 min; half-life at 0.1 µM [4]: 22.7 min; half-life at 0.1 µM [5]: 40.7 min; intrinsic clearance [6]: 4.19 mL/min/g; intrinsic clearance [7]: 92.7 mL/min/g; intrinsic clearance [8]: 51.6 mL/min/g |
| Cc1cc2c(o1)-c1c(c3ccccc3c(=O)n1CCCN1CCC(CCO)CC1)C(=O)C2=O | 0.87 | 1.49 |  |
| Cc1cccc2c3c(ccc12)C1=C(C(=O)C3=O)C(Nc2ccc(F)c([N+](=O)[O-])c2)C(C)(C)O1 (stereo not drawn) | > 20 | > 20 |  |
| Cc1cc2c(o1)-c1c(c3ccccc3c(=O)n1CCCn1ccnc1)C(=O)C2=O | 17.2 | 10.1 |  |
| Cc1cc2c(o1)-c1c(c3ccccc3c(=O)n1CCCCN(C)C)C(=O)C2=O | 4.05 | 2.47 |  |
| Cc1cc2c(o1)-c1c(c3ccccc3c(=O)n1CCCN1CCCCC1)C(=O)C2=O | 1.12 | 1.53 |  |
| Cc1cccc2c3c(ccc12)C1=C(CC(C)(C)O1)C(=O)C3=O | 2.62 | 2.37 |  |
| Cc1cccc2c3c(ccc12)C1=C(C(=O)C3=O)C(O)C(C)(C)O1 (stereo not drawn) | 1.63 | 1.24 | solubility at 24 h [9]: 90 µg/mL (≈ 292 µM); half-life at 0.1 µM [3]: 57.1 min; half-life at 0.1 µM [4]: 20.2 min; half-life at 0.1 µM [5]: 25.3 min; intrinsic clearance [6]: 36.8 mL/min/g; intrinsic clearance [7]: 104 mL/min/g; intrinsic clearance [8]: 83.1 mL/min/g |
| Cc1cc2c(o1)-c1c(c3ccccc3c(=O)n1CCCN(C)C)C(=O)C2=O | 0.71 | 0.92 |  |
| Cc1cccc2c3c(ccc12)-c1occ(CN2CCC(=O)CC2)c1C(=O)C3=O | 9.71 | 4.74 |  |
| Cc1cccc2c3c(ccc12)-c1occ(CO)c1C(=O)C3=O | 3.22 | 2.95 |  |
| Cc1cc2c(o1)-c1c(c3ccccc3c(=O)n1CCCN1CCC(N3CCOCC3)CC1)C(=O)C2=O | 0.34 | 1.72 |  |

| Compound | IC50 [1] [µM] | IC50 [2] [µM] | further results |
| --- | --- | --- | --- |
| Cc1cccc2c3c(ccc12)-c1occ(CN2CCC(CO)C2)c1C(=O)C3=O (stereo not drawn) | 1.27 | 0.91 |  |
| CC[C@]1(O)C[C@H]2CN(CCc3c([nH]c4ccccc34)[C@@](C(=O)OC)(c3cc4c(cc3OC)N(C=O)[C@H]3[C@@](O)(C(=O)OC)[C@H](OC(C)=O)[C@]5(CC)C=CCN6CC[C@]43[C@@H]65)C2)C1 [VINCRISTINE] | 0.00072 | 0.358 |  |
| Cc1cccc2c3c(ccc12)-c1occ(CN(C)C)c1C(=O)C3=O.Cl |  |  | solubility at 24 h [9]: 8030 µg/mL |
| Cc1cc2c(o1)-c1c(c3ccccc3c(=O)n1CCO)C(=O)C2=O | > 20 | > 20 |  |
| Cc1cccc2c3c(ccc12)-c1occ(CN2CCCC2)c1C(=O)C3=O | 1.59 | 1.79 |  |
| Cc1cc2c(o1)-c1c(c3ccccc3c(=O)n1CCCN1CCOCC1)C(=O)C2=O | 2.3 | 1.56 |  |
| Cc1cccc2c3c(ccc12)-c1occ(CN2CCO[C@H](CO)C2)c1C(=O)C3=O | 4.97 | 2.41 |  |
| Cc1cccc2c3c(ccc12)-c1occ(CN2CCN(C)CC2)c1C(=O)C3=O | 5.22 | 13.1 |  |
| Cc1cccc2c3c(ccc12)-c1occ(CN2CC[C@H](N(C)C)C2)c1C(=O)C3=O | 2.61 | 1.7 |  |
| Cc1cc2c(o1)-c1c(c3ccccc3c(=O)n1CCCCCN(C)C)C(=O)C2=O | 13.8 | 5.17 |  |
| CCN(CC)CCCn1c2c(c3ccccc3c1=O)C(=O)C(=O)c1cc(C)oc1-2.Cl |  |  | solubility at 24 h [9]: > 80000 µg/mL |
| Cc1cccc2c3c(ccc12)-c1occ(CN(CCCl)CCCl)c1C(=O)C3=O | 9.43 | 10.9 |  |
| Cc1cccc2c3c(ccc12)-c1occ(CN2CCC(N(C)C)CC2)c1C(=O)C3=O | 3.8 | 3.82 |  |
| Cc1cc2c(o1)-c1c(c3ccccc3c(=O)n1CCCN1CCCC1)C(=O)C2=O | 3.4 | 2.64 |  |
| COc1ccc(OC)c(NC2C3=C(OC2(C)C)c2ccc4c(C)cccc4c2C(=O)C3=O)c1 (stereo not drawn) | > 20 | > 20 |  |
| Cc1cc2c(o1)-c1nc(OCCO)c3ccccc3c1C(=O)C2=O | > 20 | > 20 |  |
| Cc1cccc2c3c(ccc12)-c1occ(CN(CCO)CCO)c1C(=O)C3=O | 1.64 | 1.43 |  |
| Cc1cccc2c3c(ccc12)-c1occ(CN2CCN(CCO)CC2)c1C(=O)C3=O | 2.68 | 4.41 |  |
| CCN(CC)CCCn1c2c(c3ccccc3c1=O)C(=O)C(=O)c1cc(C)oc1-2 |  |  | Activity [10]: Dose-dependent effect; Activity [11]: Dose-dependent effect; Activity [12]: Dose-dependent effect; Activity [13]: inactive; Activity [14]: inactive; TGI [15]: Active; TGI [16]: Active; Activity [17]: Active; Activity [18]: inactive |
| Cc1cccc2c3c(ccc12)-c1occ(CN(C)CCO)c1C(=O)C3=O | 1.5 | 1.02 |  |
